Experimental findings from ChEMBL document CHEMBL6083196, “Synthesis and cytotoxic activity of madecassic acid-silybin conjugate compounds in liver cancer cells” (2024) are described below.

Structures are written as SMILES.

This test concerns HepG2. Kind of test: Cytotoxicity against human HepG2 cells incubated for 96 hrs by MTT assay. The format is functional. The gist of the method:
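Cells grown in DMEM with 10% FBS and 1% antibiotic at 37 °C, 5% CO2. Trypsinised, seeded at 3 × 10^4 cells per mL, treated over an eight-point titration for 96 h. MTT (0.5 mg mL−1) added for 4 h at 37 °C, formazan dissolved in DMSO, absorbance read at 570 nm. GI50 is the concentration halving the MTT signal versus untreated control. Ellipticine served as reference; n ≥ 3 repeats.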
For orientation: Tetrazolium assays rely on reduction of a dye to a coloured formazan, in cell work by metabolically active cells.
Turning to `COc1cc([C@H]2Oc3cc([C@H]4Oc5cc(O)cc(O)c5C(=O)[C@@H]4OC(=O)CCNC(=O)[C@]45CC[C@@H](C)[C@H](C)[C@H]4C4=CC[C@@H]6[C@@]7(C)C[C@@H](OC(C)=O)[C@H](OC(C)=O)[C@@](C)(COC(C)=O)[C@@H]7[C@H](O)C[C@@]6(C)[C@]4(C)CC5)ccc3O[C@@H]2CO)ccc1O`, it took 141 µM to inhibit growth by half (GI50).
With `COc1cc([C@H]2Oc3cc([C@H]4Oc5cc(OC(C)=O)cc(OC(C)=O)c5C(=O)[C@@H]4OC(=O)CNC(=O)[C@]45CC[C@@H](C)[C@H](C)[C@H]4C4=CC[C@@H]6[C@@]7(C)C[C@@H](OC(C)=O)[C@H](OC(C)=O)[C@@](C)(COC(C)=O)[C@@H]7[C@H](O)C[C@@]6(C)[C@]4(C)CC5)ccc3O[C@@H]2COC(C)=O)ccc1OC(C)=O` the figure was 122 µM; with `COc1cc([C@H]2Oc3cc([C@H]4Oc5cc(OC(C)=O)cc(OC(C)=O)c5C(=O)[C@@H]4OC(=O)CCNC(=O)[C@]45CC[C@@H](C)[C@H](C)[C@H]4C4=CC[C@@H]6[C@@]7(C)C[C@@H](OC(C)=O)[C@H](OC(C)=O)[C@@](C)(COC(C)=O)[C@@H]7[C@H](O)C[C@@]6(C)[C@]4(C)CC5)ccc3O[C@@H]2COC(C)=O)ccc1OC(C)=O`, 360 µM.
With `COc1cc([C@H]2Oc3cc(-c4cc(=O)c5c(O)cc(OC(=O)[C@]67CC[C@@H](C)[C@H](C)[C@H]6C6=CC[C@@H]8[C@@]9(C)C[C@@H](OC(C)=O)[C@H](OC(C)=O)[C@@](C)(COC(C)=O)[C@@H]9[C@H](O)C[C@@]8(C)[C@]6(C)CC7)cc5o4)ccc3O[C@@H]2CO)ccc1O`, the GI50 – broadly, the concentration at which growth is held to half of that of the control – was over 500 µM.
`COc1cc([C@H]2Oc3cc(-c4oc5cc(OC(C)=O)cc(OC(C)=O)c5c(=O)c4OC(=O)[C@]45CC[C@@H](C)[C@H](C)[C@H]4C4=CC[C@@H]6[C@@]7(C)C[C@@H](OC(C)=O)[C@H](OC(C)=O)[C@@](C)(COC(C)=O)[C@@H]7[C@H](O)C[C@@]6(C)[C@]4(C)CC5)ccc3O[C@@H]2COC(C)=O)ccc1OC(C)=O` displayed a concentration for 50% growth inhibition (GI50) of 471 µM.
With `COc1cc([C@H]2Oc3cc([C@H]4Oc5cc(OC(C)=O)cc(OC(C)=O)c5C(=O)[C@@H]4OC(=O)CNC(=O)[C@]45CC[C@@H](C)[C@H](C)[C@H]4C4=CC[C@@H]6[C@@]7(C)C[C@@H](OC(C)=O)[C@H](OC(C)=O)[C@@](C)(COC(C)=O)C7=CC[C@@]6(C)[C@]4(C)CC5)ccc3O[C@@H]2COC(C)=O)ccc1OC(C)=O` the figure was 243 µM; with `COc1cc([C@H]2Oc3cc([C@H]4Oc5cc(O)cc(O)c5C(=O)[C@@H]4OC(=O)CNC(=O)[C@]45CC[C@@H](C)[C@H](C)[C@H]4C4=CC[C@@H]6[C@@]7(C)C[C@@H](OC(C)=O)[C@H](OC(C)=O)[C@@](C)(COC(C)=O)C7=CC[C@@]6(C)[C@]4(C)CC5)ccc3O[C@@H]2CO)ccc1O`, 174 µM.
Regarding `COc1cc([C@H]2Oc3cc([C@H]4Oc5cc(O)cc(O)c5C(=O)[C@@H]4OC(=O)CCNC(=O)[C@]45CC[C@@H](C)[C@H](C)[C@H]4C4=CC[C@@H]6[C@@]7(C)C[C@@H](OC(C)=O)[C@H](OC(C)=O)[C@@](C)(COC(C)=O)C7=CC[C@@]6(C)[C@]4(C)CC5)ccc3O[C@@H]2CO)ccc1O`, it took 344 µM to inhibit growth by half (GI50).
With `CC(=O)OC[C@@]1(C)[C@@H]2[C@H](O)C[C@]3(C)[C@H](CC=C4[C@@H]5[C@@H](C)[C@H](C)CC[C@]5(C(=O)O)CC[C@]43C)[C@@]2(C)C[C@@H](OC(C)=O)[C@@H]1OC(C)=O` the figure was 44.1 µM.
Next, `CC(=O)OC[C@@]1(C)C2=CC[C@]3(C)C(CC=C4[C@@H]5[C@@H](C)[C@H](C)CC[C@]5(C(=O)O)CC[C@]43C)[C@@]2(C)C[C@@H](OC(C)=O)[C@@H]1OC(C)=O` (some centres not stated): 38.5 µM.
As to `COc1cc([C@H]2Oc3cc([C@H]4Oc5cc(OC(C)=O)cc(OC(C)=O)c5C(=O)[C@@H]4OC(=O)CCCCCCCCCCNC(=O)[C@]45CC[C@@H](C)[C@H](C)[C@H]4C4=CC[C@@H]6[C@@]7(C)C[C@@H](OC(C)=O)[C@H](OC(C)=O)[C@@](C)(COC(C)=O)[C@@H]7[C@H](O)C[C@@]6(C)[C@]4(C)CC5)ccc3O[C@@H]2COC(C)=O)ccc1OC(C)=O`, the GI50 is 199 µM.
With `COc1cc([C@H]2Oc3cc([C@H]4Oc5cc(OC(=O)[C@]67CC[C@@H](C)[C@H](C)[C@H]6C6=CC[C@@H]8[C@@]9(C)C[C@@H](OC(C)=O)[C@H](OC(C)=O)[C@@](C)(COC(C)=O)[C@@H]9[C@H](O)C[C@@]8(C)[C@]6(C)CC7)cc(O)c5C(=O)[C@@H]4O)ccc3O[C@@H]2CO)ccc1O` the figure was over 500 µM; with `COc1cc([C@H]2Oc3cc([C@H]4Oc5cc(O)cc(O)c5C(=O)[C@@H]4OC(=O)CCCCCCCCCCNC(=O)[C@]45CC[C@@H](C)[C@H](C)[C@H]4C4=CC[C@@H]6[C@@]7(C)C[C@@H](OC(C)=O)[C@H](OC(C)=O)[C@@](C)(COC(C)=O)[C@@H]7[C@H](O)C[C@@]6(C)[C@]4(C)CC5)ccc3O[C@@H]2CO)ccc1O`, 383 µM; with `COc1cc([C@H]2Oc3cc([C@H]4Oc5cc(OC(C)=O)cc(OC(C)=O)c5C(=O)[C@@H]4OC(=O)CCNC(=O)[C@]45CC[C@@H](C)[C@H](C)[C@H]4C4=CC[C@@H]6[C@@]7(C)C[C@@H](OC(C)=O)[C@H](OC(C)=O)[C@@](C)(COC(C)=O)C7=CC[C@@]6(C)[C@]4(C)CC5)ccc3O[C@@H]2COC(C)=O)ccc1OC(C)=O`, 352 µM.
Next, `COc1cc([C@H]2Oc3cc(-c4oc5cc(O)cc(O)c5c(=O)c4OC(=O)[C@]45CC[C@@H](C)[C@H](C)[C@H]4C4=CC[C@@H]6[C@@]7(C)C[C@@H](OC(C)=O)[C@H](OC(C)=O)[C@@](C)(COC(C)=O)[C@@H]7[C@H](O)C[C@@]6(C)[C@]4(C)CC5)ccc3O[C@@H]2CO)ccc1O`: 217 µM; `Cc1c2ccncc2c(C)c2c1[nH]c1ccccc12` [ELLIPTECINE]: 0.42 µM; `COc1cc([C@H]2Oc3cc([C@H]4Oc5cc(O)cc(O)c5C(=O)[C@@H]4O)ccc3O[C@@H]2CO)ccc1O` [SILYBIN A]: 285 µM.
